Tests used:
[1] = Apparent permeability from apical to basolateral side in human Caco2 cells at 10 uM after 90 mins by LC-MS/MS analysis; assay type: ADME, cell-based, Caco-2; conditions: Caco-2
MCF7 [2] = assay: Cytotoxicity against human MCF7 cells after 72 hrs by MTT assay; assay type: functional, cell-based; conditions: MCF7, 72 h
Method in brief: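 MCF-7 cells exposed to compound for 72 h and read by MTT. At least six replicate wells per assay, run on three separate occasions. IC₅₀ given as mean with standard deviation.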

NCI-H460 = assay: Cytotoxicity against human NCI-H460 cells at 1 uM after 72 hrs by MTT assay; assay type: functional; conditions: NCI-H460, 72 h, read-out: GI
Method in brief: (§1)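 Cells plated at 2000–5000/well, attached overnight at 37 °C. DMSO stocks (100 mM) serially diluted in medium to a final 1 µM, tested in duplicate wells. Exposure 72 h at 37 °C, 5% CO₂. MTT (5 mg/mL, 10 µL) added for 4 h. Lysis in 10% SDS / 5% isopropanol / 0.012 N HCl, then OD read at 580–680 nm.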

HeLa = assay: Cytotoxicity against human HeLa cells at 1 uM after 72 hrs by MTT assay; assay type: functional; conditions: read-out: GI; method in brief: as §1
HT-29 = assay: Cytotoxicity against human HT-29 cells at 1 uM after 72 hrs by MTT assay; assay type: functional; conditions: HT-29, 72 h, read-out: GI; method in brief: as §1
A2780 = assay: Cytotoxicity against human A2780 cells at 1 uM after 72 hrs by MTT assay; assay type: functional; conditions: A2780, 72 h, read-out: GI; method in brief: as §1
A-375 = assay: Cytotoxicity against human A375 cells at 1 uM after 72 hrs by MTT assay; assay type: functional; conditions: A-375, 72 h, read-out: GI
Method in brief: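 Cells plated at 2000–5000/well, attached overnight at 37 °C. DMSO stocks (100 mM) serially diluted in medium to a final 1 µM, tested in duplicate wells. MTT (5 mg/mL, 10 µL) added for 4 h. Lysis in 10% SDS / 5% isopropanol / 0.012 N HCl, then OD read at 580–680 nm.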

HL-60 = assay: Cytotoxicity against human HL60 cells at 1 uM after 72 hrs by MTT assay; assay type: functional; conditions: HL-60, 72 h, read-out: GI; method in brief: as §1
DU-145 = assay: Cytotoxicity against human DU145 cells at 1 uM after 72 hrs by MTT assay; assay type: functional; conditions: DU-145, 72 h, read-out: GI; method in brief: as §1
MCF7 [3] = assay: Cytotoxicity against human MCF7 cells at 1 uM after 72 hrs by MTT assay; assay type: functional; conditions: MCF7, 72 h, read-out: GI; method in brief: as §1

SMILES | Papp A→B at 1.5 h, 10 µM [1] | IC50 (MCF7 [2]) | inhibition of growth at 1 µM (NCI-H460) | inhibition of growth at 1 µM (HeLa) | inhibition of growth at 1 µM (HT-29) | inhibition of growth at 1 µM (A2780) | inhibition of growth at 1 µM (A-375) | inhibition of growth at 1 µM (HL-60) | inhibition of growth at 1 µM (DU-145) | inhibition of growth at 1 µM (MCF7 [3])
CO[C@H]1C(=O)[C@]2(C)[C@@H](OC(=O)N(C)C)C[C@H]3OC[C@@]3(OC(C)=O)[C@H]2[C@H](OC(=O)c2ccccc2)[C@]23OC(=O)O[C@H]2[C@H](OC(=O)[C@H](O)[C@@H](NC(=O)OC(C)(C)C)c2ccccn2)C(C)=C1C3(C)C | 2.46 ×10⁻⁶ cm/s | 18.2 nM |  |  |  |  |  |  |  | 
CO[C@H]1C(=O)[C@]2(C)[C@@H](OC)C[C@H]3OC[C@@]3(OC(C)=O)[C@H]2[C@H](OC(=O)c2ccccc2)[C@]2(O)C[C@H](OC(=O)[C@H](O)[C@@H](NC(=O)OC(C)(C)C)c3ccccc3)C(C)=C1C2(C)C [CABAZITAXEL] | 3.73 ×10⁻⁶ cm/s |  | 79.8% | 98.2% | 87.2% | 93.8% | 97% | 97.8% | 83.1% | 88.5%
CO[C@H]1C(=O)[C@]2(C)[C@@H](OC(=O)N(C)C)C[C@H]3OC[C@@]3(OC(C)=O)[C@H]2[C@H](OC(=O)c2ccccc2)[C@]23OC(=O)O[C@H]2[C@H](OC(=O)[C@H](O)[C@@H](NC(=O)OC(C)(C)C)c2ccccc2)C(C)=C1C3(C)C | < 1.67 ×10⁻⁶ cm/s | 15.4 nM | 86.2% | 100% | 87.4% | 95.9% | 93.1% | 97.5% | 90.7% | 84.7%
COC(=O)O[C@H]1C[C@H]2OC[C@@]2(OC(C)=O)[C@H]2[C@H](OC(=O)c3ccccc3)[C@]3(O)C[C@H](OC(=O)[C@H](O)[C@@H](NC(=O)OC(C)(C)C)c4ccccn4)C(C)=C([C@@H](OC)C(=O)[C@]12C)C3(C)C | 4.53 ×10⁻⁶ cm/s |  |  | 102% |  |  |  |  |  | 
COC(=O)O[C@H]1C[C@H]2OC[C@@]2(OC(C)=O)[C@H]2[C@H](OC(=O)c3ccccc3)[C@]3(O)C[C@H](OC(=O)[C@H](O)[C@@H](NC(=O)c4ccccc4)c4ccccc4)C(C)=C([C@@H](OC)C(=O)[C@]12C)C3(C)C | 3.32 ×10⁻⁶ cm/s |  | 90.3% | 102% | 89.7% | 96.9% | 94% | 97.8% | 88.3% | 107%
CO[C@H]1C(=O)[C@]2(C)[C@@H](OC)C[C@H]3OC[C@@]3(OC(C)=O)[C@H]2[C@H](OC(=O)c2ccccc2)[C@]23OC(=O)O[C@H]2[C@H](OC(=O)[C@H](O)[C@@H](NC(=O)OC(C)(C)C)c2ccccn2)C(C)=C1C3(C)C | 3.66 ×10⁻⁶ cm/s | 3.4 nM |  |  |  |  |  |  |  | 
COC(=O)O[C@H]1C(=O)[C@]2(C)[C@@H](OC)C[C@H]3OC[C@@]3(OC(C)=O)[C@H]2[C@H](OC(=O)c2ccccc2)[C@]2(O)C[C@H](OC(=O)[C@H](O)[C@@H](NC(=O)c3ccccc3)c3ccccc3)C(C)=C1C2(C)C | 4.38 ×10⁻⁶ cm/s |  | 86.4% | 101% | 88.8% | 95.8% | 94.2% | 96.8% | 86.2% | 95.5%
CO[C@H]1C[C@H]2OC[C@@]2(OC(C)=O)[C@H]2[C@H](OC(=O)c3ccccc3)[C@]3(O)C[C@H](OC(=O)[C@H](O)[C@@H](NC(=O)OC(C)(C)C)c4ccccn4)C(C)=C([C@@H](OC(=O)N(C)C)C(=O)[C@]12C)C3(C)C | 3.02 ×10⁻⁶ cm/s |  |  | 100% |  |  |  |  |  | 
CO[C@H]1C(=O)[C@]2(C)CC[C@H]3OC[C@@]3(OC(C)=O)[C@H]2[C@H](OC(=O)c2ccccc2)[C@]2(O)C[C@H](OC(=O)[C@H](O)[C@@H](NC(=O)OC(C)(C)C)c3ccccc3)C(C)=C1C2(C)C | 3.64 ×10⁻⁶ cm/s | 3.33 nM |  | 101% |  |  |  |  |  | 
CO[C@H]1C(=O)[C@]2(C)[C@@H](OC)C[C@H]3OC[C@@]3(OC(C)=O)[C@H]2[C@H](OC(=O)c2ccccc2)[C@]2(O)C[C@H](OC(=O)[C@H](O)[C@@H](NC(=O)c3ccccc3)c3ccccc3)C(C)=C1C2(C)C |  |  | 85% | 102% | 87.5% | 95.2% | 89.7% | 97.2% | 86.4% | 92.1%

From ChEMBL document CHEMBL3098054, “The synthesis of novel taxoids for oral administration” (Bioorg Med Chem, 2014)
